Test system: Leishmania mexicana
Assay: Antileishmanial activity against Leishmania mexicana MNYC/BZ/62/M379 amastigotes after 48 hrs by alamar blue assay
Format: functional, organism-based
Conditions: Leishmania mexicana, MNYC/BZ/62/M379, 48 h; read-out: EC50
Outline: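 Axenic L. mexicana MNYC/BZ/62/M379 amastigotes kept at 33 °C under CO2 in Schneider's Drosophila medium with 20% FBS and 0.3% gentamycin. Alamar Blue fluorescence read-out.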

`COc1cc(/C=C/C(=O)CC(=O)/C=C/c2ccc(OCC=C(C)C)c(OC)c2)ccc1OCC=C(C)C` and `COc1cc(/C=C/C(=O)CC(=O)/C=C/c2ccc(OCCO)c(OC)c2)ccc1O` are within 1.5-fold of each other in EC50: 27 µM for the first, 30 µM for the second.

First: COc1cc(/C=C/C(=O)/C=C/CCc2ccc(O)c(OC)c2)ccc1O
Second: COc1cc(/C=C/C(=O)CC(=O)/C=C/c2ccc(O)c(OC)c2)ccc1O [CURCUMIN]
The EC50 of the first is 3.5-fold lower: 4.6 µM for the first, 16 µM for the second. The first is the more potent here.

`COc1cc(CC/C=C/C(=O)CCc2ccc(OC(C)=O)c(OC)c2)ccc1OC(C)=O` and `COc1ccc(CC/C=C/C(=O)CCc2ccc(OC)c(OC)c2)cc1OC` are within 1.5-fold of each other in EC50: 35 µM for the first, 28 µM for the second.

For `COc1cc(CCC(=O)CC(O)CCc2ccc(O)c(OC)c2)ccc1O` (configuration not stated) [HEXAHYDROCURCUMIN], the EC50 was over 100 µM.

Test system: Trypanosoma brucei brucei
Assay: Selectivity ratio of EC50 for Trypanosoma brucei brucei 427 to EC50 for Trypanosoma brucei brucei deltaTbat1-KO
Format: functional
Conditions: not given
Outline: (§1)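 T. b. brucei bloodstream forms (strain 427, its ΔTbAT1 clone, and the pentamidine-adapted B48 line derived from it) cultured in HMI9 with 10% FBS at 37 °C under CO2. EC50 for each line from the Alamar Blue fluorescence assay with sigmoid fitting, and the ratio taken between lines.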

With `CC(=O)NCC(=O)O.N=C(N)c1ccc(/N=N/Nc2ccc(C(=N)N)cc2)cc1` [DIMINAZEN ACETURATE] the “Ratio EC50” value was 20.

Test system: Trypanosoma brucei brucei
Assay: Antitrypanosomal activity against Trypanosoma brucei brucei GUTat 3.1
Format: functional, organism-based
Conditions: not given

In the case of `COc1cc(/C=C/C(=O)CC(=O)/C=C/c2ccc(O)c(OC)c2)ccc1O` [CURCUMIN], the EC50 is reported as 4.8 µM.

Test system: HEK293
Assay: Cytotoxicity against HEK293 cells after 16 hrs by alamar blue assay
Format: cell-based, Homo sapiens
Conditions: Homo sapiens, HEK293, 16 h; read-out: EC50
Outline: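 HEK293T cells grown in DMEM-based medium with 10% newborn bovine serum at 37 °C, 5% CO2. Doubling dilutions of compound added for 16 h, then resazurin added. Fluorescence read at emission 590 nm after a further 24 h.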

Compared with `COc1cc(/C=C/C(=O)CC(=O)/C=C/c2ccc(OCC=C(C)C)c(OC)c2)ccc1OCC=C(C)C`, `COc1cc(/C=C/C(=O)CC(=O)/C=C/c2ccc(OCCO)c(OC)c2)ccc1O` is lower in EC50: over 1000 µM for the first, 25 µM for the second.

Compared with `COc1cc(/C=C/C(=O)/C=C/CCc2ccc(O)c(OC)c2)ccc1O`, `COc1cc(/C=C/C(=O)CC(=O)/C=C/c2ccc(O)c(OC)c2)ccc1O` [CURCUMIN] is 4.6-fold higher in EC50: 8.1 µM for the first, 37 µM for the second. The first is the more potent here.

`COc1cc(CC/C=C/C(=O)CCc2ccc(OC(C)=O)c(OC)c2)ccc1OC(C)=O` and `COc1ccc(CC/C=C/C(=O)CCc2ccc(OC)c(OC)c2)cc1OC` are within 1.5-fold of each other in EC50: 30 µM for the first, 26 µM for the second.

For `COc1cc(CCC(=O)CC(O)CCc2ccc(O)c(OC)c2)ccc1O` (configuration not stated) [HEXAHYDROCURCUMIN], the EC50 was 370 µM.

Test system: Trypanosoma brucei brucei
Assay: Selectivity ratio of EC50 for Trypanosoma brucei brucei 427 to EC50 for Trypanosoma brucei brucei B48
Format: functional
Conditions: not given
Outline: as §1

With `COc1ccc(CC/C=C/C(=O)CCc2ccc(OC)c(OC)c2)cc1OC` the “Ratio EC50” value was 83.

Test system: Trypanosoma brucei brucei
Assay: Antitrypanosomal activity against diminazene-resistant Trypanosoma brucei brucei deltaTbat1-KO after 48 hrs by alamar blue assay
Format: functional, organism-based
Conditions: not given

First: N=C(N)c1ccc(/N=N/Nc2ccc(C(=N)N)cc2)cc1 [DIMINAZENE]
Second: COc1cc(/C=C/C(=O)CC(=O)/C=C/c2ccc(O)c(OC)c2)ccc1O [CURCUMIN]
The EC50 of the first is 2-fold lower: 2400 nM for the first, 4700 nM for the second. The first is the more potent here.

First: COc1cc(/C=C/C(=O)CC(=O)/C=C/c2ccc(OCC=C(C)C)c(OC)c2)ccc1OCC=C(C)C
Second: COc1cc(/C=C/C(=O)CC(=O)/C=C/c2ccc(OCCO)c(OC)c2)ccc1O
The EC50 of the first is 1.8-fold lower: 1600 nM for the first, 2900 nM for the second.

Compared with `COc1cc(/C=C/C(=O)/C=C/CCc2ccc(O)c(OC)c2)ccc1O`, `COc1cc(CCC(=O)CC(O)CCc2ccc(O)c(OC)c2)ccc1O` (configuration not stated) [HEXAHYDROCURCUMIN] is 170-fold higher in EC50: 220 nM for the first, 38000 nM for the second. The first is the more potent here.

First: COc1cc(CC/C=C/C(=O)CCc2ccc(OC(C)=O)c(OC)c2)ccc1OC(C)=O
Second: COc1ccc(CC/C=C/C(=O)CCc2ccc(OC)c(OC)c2)cc1OC
The EC50 of the first is 38-fold lower: 42 nM for the first, 1600 nM for the second. The first is the more potent here.

Test system: Leishmania major
Assay: Antileishmanial activity against Leishmania major Friedlin promastigotes after 48 hrs by alamar blue assay
Format: functional, organism-based
Conditions: Leishmania major, Friedlin, 48 h; read-out: EC50
Outline: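 L. major Friedlin promastigotes grown in HOMEM with 10% FBS at 25 °C. Alamar Blue fluorescence assay in 96-well plates. 3–6 independent experiments unless noted.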

Compared with `COc1cc(/C=C/C(=O)CC(=O)/C=C/c2ccc(OCC=C(C)C)c(OC)c2)ccc1OCC=C(C)C`, `COc1cc(/C=C/C(=O)CC(=O)/C=C/c2ccc(OCCO)c(OC)c2)ccc1O` is lower in EC50: over 100 µM for the first, 22 µM for the second. The second is the more potent here.

Going from `COc1cc(/C=C/C(=O)/C=C/CCc2ccc(O)c(OC)c2)ccc1O` to `COc1cc(/C=C/C(=O)CC(=O)/C=C/c2ccc(O)c(OC)c2)ccc1O` [CURCUMIN], the EC50 rises from 2.7 µM to 33 µM (12-fold). The first is the more potent here.

Compared with `COc1cc(CC/C=C/C(=O)CCc2ccc(OC(C)=O)c(OC)c2)ccc1OC(C)=O`, `COc1ccc(CC/C=C/C(=O)CCc2ccc(OC)c(OC)c2)cc1OC` is 1.5-fold higher in EC50: 7.8 µM for the first, 12 µM for the second.

For `COc1cc(CCC(=O)CC(O)CCc2ccc(O)c(OC)c2)ccc1O` (configuration not stated) [HEXAHYDROCURCUMIN], the EC50 was over 100 µM.

Test system: Trypanosoma evansi
Assay: Antitrypanosomal activity against Trypanosoma evansi ITMAV170475 after 48 hrs by alamar blue assay
Format: functional, organism-based
Conditions: ITMAV170475, 48 h
Outline: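 Culture-adapted T. evansi ITMAV170475 seeded at 1.5 ×10⁵ trypanosomes/ml in HMI9/20% FBS. Exposed to compound for 48 h, then incubated with Alamar Blue for 24 h, all at 37 °C under CO2. Assay validated against hemocytometer cell counts. EC50 from a variable-slope sigmoid fit.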

Compared with `N=C(N)c1ccc(/N=N/Nc2ccc(C(=N)N)cc2)cc1` [DIMINAZENE], `COc1cc(/C=C/C(=O)CC(=O)/C=C/c2ccc(O)c(OC)c2)ccc1O` [CURCUMIN] is 110-fold higher in EC50: 18 nM for the first, 2000 nM for the second. The first is the more potent here.

Work on `COc1cc(/C=C/C(=O)/C=C/CCc2ccc(O)c(OC)c2)ccc1O` yielded an EC50 of 210 nM.

Test system: Trypanosoma brucei brucei
Assay: Antitrypanosomal activity against multidrug-resistant Trypanosoma brucei brucei B48 after 48 hrs by alamar blue assay
Format: functional, organism-based
Conditions: B48, 48 h

First: N=C(N)c1ccc(/N=N/Nc2ccc(C(=N)N)cc2)cc1 [DIMINAZENE]
Second: COc1cc(/C=C/C(=O)CC(=O)/C=C/c2ccc(O)c(OC)c2)ccc1O [CURCUMIN]
The EC50 of the first is 2.9-fold lower: 1000 nM for the first, 2900 nM for the second.

`COc1cc(/C=C/C(=O)CC(=O)/C=C/c2ccc(OCC=C(C)C)c(OC)c2)ccc1OCC=C(C)C` and `COc1cc(/C=C/C(=O)CC(=O)/C=C/c2ccc(OCCO)c(OC)c2)ccc1O` are within 1.5-fold of each other in EC50: 1300 nM for the first, 1800 nM for the second.

Compared with `COc1cc(/C=C/C(=O)/C=C/CCc2ccc(O)c(OC)c2)ccc1O`, `COc1cc(CCC(=O)CC(O)CCc2ccc(O)c(OC)c2)ccc1O` (configuration not stated) [HEXAHYDROCURCUMIN] is 59-fold higher in EC50: 100 nM for the first, 5900 nM for the second. The first is the more potent here.

`COc1cc(CC/C=C/C(=O)CCc2ccc(OC(C)=O)c(OC)c2)ccc1OC(C)=O` and `COc1ccc(CC/C=C/C(=O)CCc2ccc(OC)c(OC)c2)cc1OC` are within 1.5-fold of each other in EC50: 21 nM for the first, 23 nM for the second.

Test system: not listed separately
Assay: Selectivity index, ratio of EC50 for HEK cells to EC50 for Trypanosoma brucei brucei 427
Format: toxicity, cell-based, HEK293
Conditions: human, HEK cells versus Trypanosoma brucei brucei 427; read-out: Ratio EC50

For `COc1cc(/C=C/C(=O)CC(=O)/C=C/c2ccc(OCC=C(C)C)c(OC)c2)ccc1OCC=C(C)C`, the selectivity ratio was over 1000.

Test system: Trypanosoma brucei brucei
Assay: Antitrypanosomal activity against Trypanosoma brucei brucei 427 after 48 hrs by alamar blue assay
Format: functional, organism-based
Conditions: Trypanosoma brucei, 427, 48 h; read-out: EC50

First: N=C(N)c1ccc(/N=N/Nc2ccc(C(=N)N)cc2)cc1 [DIMINAZENE]
Second: COc1cc(/C=C/C(=O)CC(=O)/C=C/c2ccc(O)c(OC)c2)ccc1O [CURCUMIN]
The EC50 of the first is 21-fold lower: 120 nM for the first, 2500 nM for the second.

Compared with `COc1cc(/C=C/C(=O)CC(=O)/C=C/c2ccc(OCC=C(C)C)c(OC)c2)ccc1OCC=C(C)C`, `COc1cc(/C=C/C(=O)CC(=O)/C=C/c2ccc(OCCO)c(OC)c2)ccc1O` is 2.4-fold higher in EC50: 1200 nM for the first, 2900 nM for the second.

Compared with `COc1cc(/C=C/C(=O)/C=C/CCc2ccc(O)c(OC)c2)ccc1O`, `COc1cc(CCC(=O)CC(O)CCc2ccc(O)c(OC)c2)ccc1O` (configuration not stated) [HEXAHYDROCURCUMIN] is 77-fold higher in EC50: 220 nM for the first, 17000 nM for the second.

Compared with `COc1cc(CC/C=C/C(=O)CCc2ccc(OC(C)=O)c(OC)c2)ccc1OC(C)=O`, `COc1ccc(CC/C=C/C(=O)CCc2ccc(OC)c(OC)c2)cc1OC` is 37-fold higher in EC50: 52 nM for the first, 1900 nM for the second. The first is the more potent here.

Source: ChEMBL document CHEMBL1154833, “Curcuminoid analogs with potent activity against Trypanosoma and Leishmania species” (Eur J Med Chem, 2010)
